Experimental data reported in publication PMC2877169 (Journal of medicinal chemistry, 2010).
pIC50, pKd: −log10 of the molar value.

Experiments:
P450 enzymes = details: read-out: inhibition of P450 enzymes; previously reported weak inhibitor; cited from earlier work
T. cruzi amastigotes = experiment: T. cruzi amastigote growth; format: cell-based, Trypanosoma cruzi; details: relative to compound 1
[1] = biological target: rat protein farnesyltransferase (Rattus norvegicus, UniProt Q02293+Q04631); experiment: Rat protein farnesyltransferase inhibition assay; format: biochemical; details: for fold reduction in potency/affinity for protein farnesyltransferase compared to 1: relative to compound 1
[2] = biological target: recombinant Tc-L14DM (lanosterol 14α-demethylase) (Trypanosoma cruzi, UniProt Q7Z1V1); experiment: Binding to recombinant Tc-L14DM by difference optical spectroscopy
Sequence of recombinant Tc-L14DM (lanosterol 14α-demethylase) (Q7Z1V1 whole entry): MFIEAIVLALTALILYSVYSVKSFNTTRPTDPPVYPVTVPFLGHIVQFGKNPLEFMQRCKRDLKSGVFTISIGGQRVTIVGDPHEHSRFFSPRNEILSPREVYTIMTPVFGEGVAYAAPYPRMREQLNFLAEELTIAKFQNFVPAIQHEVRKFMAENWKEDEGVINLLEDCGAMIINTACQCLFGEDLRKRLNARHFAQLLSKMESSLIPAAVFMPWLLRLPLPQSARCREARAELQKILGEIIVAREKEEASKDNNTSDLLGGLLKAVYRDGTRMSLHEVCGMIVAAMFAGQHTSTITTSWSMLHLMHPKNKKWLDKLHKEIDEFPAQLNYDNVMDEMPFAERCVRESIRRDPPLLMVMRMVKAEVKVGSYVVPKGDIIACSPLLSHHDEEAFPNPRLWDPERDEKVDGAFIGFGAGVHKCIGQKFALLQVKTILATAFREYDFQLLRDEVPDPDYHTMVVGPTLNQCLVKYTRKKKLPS
Method in brief: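 Difference optical spectroscopy on recombinant T. cruzi lanosterol 14α-demethylase held at 1.4 μM, with test compound added at 200 nM – 2 uM; binding read from the difference spectra.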

| SMILES | fold reduction in potency/affinity for protein farnesyltransferase compared to 1 [1] | pIC50 [1] | further results |
| --- | --- | --- | --- |
| Cn1cncc1[C@@](N)(c1ccc(Cl)cc1)c1ccc2c(c1)c(-c1cccc(Cl)c1)cc(=O)n2C [Compound 1, tipifarnib] |  |  | pIC50 (P450 enzymes): < 5.00 |
| COC(c1ccc(Cl)cc1)(c1ccc2c(c1)c(-c1cccc(Cl)c1C)cc(=O)n2C)c1cncn1C (stereo not shown) [Compound 2] |  |  | fold more potent at killing T. cruzi amastigotes than 1 (T. cruzi amastigotes): about 10 fold |
| COC(c1ccc(Cl)cc1)(c1ccc2c(c1)c(-c1cccc(Cl)c1)cc(=O)n2C)c1cncn1C (stereo not shown) [Compound 3] | 100 fold |  |  |
| COC(c1ccc(Cl)cc1)(c1ccc2c(c1)c(-c1c(F)cccc1F)cc(=O)n2C)c1cncn1C (stereo not shown) [Compound 16, 4-(2,6-Difluorophenyl)-6-((4-chlorophenyl)(methoxy)(1-methyl-1H-imidazol-5-yl)methyl)-1-methylquinolin-2(1H)-one] |  |  | pKd [2]: > 5.85 |

Continued, in another order:

| fold reduction in potency/affinity for protein farnesyltransferase compared to 1 [1] | pIC50 [1] | SMILES | further results |
| --- | --- | --- | --- |
| ~ 500 fold |  | COC(c1ccc(Cl)cc1)(c1ccc2c(c1)c(-c1ccccc1)cc(=O)n2C)c1cncn1C (stereo not shown) [Compound 10] |  |
| ~ 600 fold |  | COC(c1ccc(Cl)cc1)(c1ccc2c(c1)c(-c1cc(C)cc(C)c1)cc(=O)n2C)c1cncn1C (stereo not shown) [Compound 17] |  |
|  | 6.10 | Cc1c(Cl)cccc1-c1cc(=O)n(C)c2ccc(C(O)(c3ccc(Cl)cc3)c3cncn3C)cc12 (stereo not shown) [Compound 20, 4-(3-Chloro-2-methylphenyl)-6-((4-chlorophenyl)(hydroxy)(1-methyl-1H-imidazol-5-yl)methyl)-1-methylquinolin-2(1H)-one] |  |
|  | 6.02 | CNC(c1ccc(Cl)cc1)(c1ccc2c(c1)c(-c1cccc(Cl)c1C)cc(=O)n2C)c1cncn1C (stereo not shown) [Compound 23, 4-(3-chloro-2-methylphenyl)-6-((4-chlorophenyl)(methylamino)(1-methyl-1H-imidazol-5-yl)methyl)-1-methylquinolin-2(1H)-one] |  |
| ~ 1,500 fold |  | CCn1cncc1C(OC)(c1ccc(Cl)cc1)c1ccc2c(c1)c(-c1cccc(Cl)c1)cc(=O)n2C (stereo not shown) [Compound 26] |  |
|  | 7.52 | CCn1cncc1C(O)(c1ccc(Cl)cc1)c1ccc2c(c1)c(-c1cccc(Cl)c1)cc(=O)n2C (stereo not shown) [Compound 27] |  |
